Source: ChEMBL document CHEMBL1137313, “A chimeric ligand approach leading to potent antiprion active acridine derivatives: design, synthesis, and biological investigations” (J Med Chem, 2006)

Experiments:
ScN2a [1] = assay: Toxicity against mouse ScN2a cells measured as less than 80% confluency after 1 week; assay type: functional
Method in brief: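 RML-infected ScN2a mouse neuroblastoma cells cultured 1 week in MEM with 10% FCS, with compound renewed with medium every second day. Toxicity scored as confluency below 80% at the end of treatment.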

ScN2a [2] = assay: Inhibition of protease-resistant scrapie prion protein activity in ScN2a cells; assay type: functional, cell-based; details: Mus musculus
Method in brief: (§1)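 Mouse N2a neuroblastoma cells chronically infected with RML scrapie, subcloned for high PrPSc. Grown in MEM with 10% FCS, penicillin-streptomycin and L-glutamine; compound renewed with medium every second day. Lysed day 7 (~80% confluent), proteinase K 20 µg/mL 30 min 37°C, ultracentrifuged pellet immunoblotted with anti-PrP antibody. EC50 from densitometry of five concentrations; full activity means complete loss of PK-resistant PrP; triplicate experiments.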

ScN2a [3] = assay: Antiprion activity in ScN2a cells assessed as complete reduction of protease-resistant scrapie prion protein; assay type: functional, Mus musculus; method in brief: as §1

| SMILES | Activity (ScN2a [1]) | EC50 (ScN2a [2]) | Activity (ScN2a [3]) |
| --- | --- | --- | --- |
| c1ccc2c(c1)Sc1ccccc1N2CCCN1CCN(CCCCNc2c3ccccc3nc3ccccc23)CC1 | 4000 nM | 300 nM | 750 nM |
| c1ccc(N(CCCN2CCN(CCNc3c4ccccc4nc4ccccc34)CC2)c2ccccc2)cc1 | 1000 nM | 75 nM | 200 nM |
| c1ccc2c(c1)CCc1ccccc1N2CCCN1CCN(CCCCNc2c3ccccc3nc3ccccc23)CC1 | 750 nM | 150 nM | 400 nM |
| COc1ccc2nc3cc(Cl)ccc3c(NCCCCN3CCN(CCCN4c5ccccc5CCc5ccccc54)CC3)c2c1 | 400 nM | 80 nM | 100 nM |
| c1ccc2c(c1)CCc1ccccc1N2CCCN1CCN(CCNc2c3ccccc3nc3ccccc23)CC1 | 500 nM | 20 nM | 75 nM |
| COc1ccc2nc3cc(Cl)ccc3c(NCCN3CCN(CCCN4c5ccccc5CCc5ccccc54)CC3)c2c1 | 2000 nM | 570 nM | 1000 nM |
| CN(C)CCCN1c2ccccc2CCc2ccccc21 [IMIPRAMINE] | – | 5000 nM | 10000 nM |
| COc1ccc2nc3cc(Cl)ccc3c(NCCCCN3CCN(CCCN4c5ccccc5Sc5ccccc54)CC3)c2c1 | 2000 nM | 350 nM | 1000 nM |
| COc1ccc2nc3cc(Cl)ccc3c(NCCCN3CCN(CCCN4c5ccccc5CCc5ccccc54)CC3)c2c1 | 1500 nM | 260 nM | 500 nM |
| COc1ccc2nc3cc(Cl)ccc3c(NCCCCN3CCN(CCCN(c4ccccc4)c4ccccc4)CC3)c2c1 | >1000 nM | 250 nM | 500 nM |
| c1ccc2c(c1)Sc1ccccc1N2CCCN1CCN(CCNc2c3ccccc3nc3ccccc23)CC1 | 3000 nM | 370 nM | 600 nM |
| COc1ccc2nc3cc(Cl)ccc3c(NCCCN3CCN(CCCN(c4ccccc4)c4ccccc4)CC3)c2c1 | 2000 nM | 280 nM | 500 nM |
| c1ccc2c(c1)Sc1ccccc1N2CCCN1CCN(CCCNc2c3ccccc3nc3ccccc23)CC1 | 1000 nM | 140 nM | 500 nM |
| c1ccc(N(CCCN2CCN(CCCNc3c4ccccc4nc4ccccc34)CC2)c2ccccc2)cc1 | 1500 nM | 120 nM | 500 nM |
| CCN(CC)CCCC(C)Nc1c2ccc(Cl)cc2nc2ccc(OC)cc12 (stereo not drawn) [QUINACRINE] | – | 300 nM | 500 nM |
| COc1ccc2nc3cc(Cl)ccc3c(NCCN3CCN(CCCN4c5ccccc5Sc5ccccc54)CC3)c2c1 | 4000 nM | 830 nM | 2000 nM |
| c1ccc(N(CCCN2CCN(CCCCNc3c4ccccc4nc4ccccc34)CC2)c2ccccc2)cc1 | 1000 nM | 230 nM | 400 nM |
| c1ccc2c(c1)CCc1ccccc1N2CCCN1CCN(CCCNc2c3ccccc3nc3ccccc23)CC1 | 1000 nM | 230 nM | 500 nM |
| COc1ccc2nc3cc(Cl)ccc3c(NCCN3CCN(CCCN(c4ccccc4)c4ccccc4)CC3)c2c1 | 1500 nM | 290 nM | 500 nM |
| COc1ccc2nc3cc(Cl)ccc3c(NCCCN3CCN(CCCN4c5ccccc5Sc5ccccc54)CC3)c2c1 | 2500 nM | 200 nM | 500 nM |
